Key:
[1] = biological target: Kappa-type opioid receptor (Cavia porcellus, UniProt P41144); test: Inhibitory concentration against Opioid receptor kappa 1 using [3H]- U-69,593 radioligand
How it was run: (§1)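 Guinea pig brain (minus cerebellum) homogenate in 0.05 M Tris pH 7.4, diluted 1:60 (0.8-1.5 mg protein/ml). Ligand tested in duplicate at nine concentrations; 60 min at 25 °C. Nonspecific binding defined with naloxone. Filtration, ice-cold buffer rinse, scintillation counting.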

[2] = biological target: Mu-type opioid receptor (Cavia porcellus) (UniProt P97266); test: Irreversible binding affinity at mu-receptor was evaluated as % of control specific binding remaining protected at concentration of 30 (nM) using [3H]DAMGO radioligand
Mu-type opioid receptor (Cavia porcellus), sequence (P97266 whole entry): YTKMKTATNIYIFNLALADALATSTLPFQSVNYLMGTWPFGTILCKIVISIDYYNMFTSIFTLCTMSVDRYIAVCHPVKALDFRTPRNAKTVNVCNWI
How it was run: (§2)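 Diluted guinea pig brain homogenate is exposed to ligand for 60 min at 25 °C; protected samples are first preincubated 15 min at 37 °C with 1 naloxone. Washed samples are diluted in ice-cold Tris pH 7.4, spun at 10000g for 15 min at 4 °C, then resuspended and incubated 15 min at 37 °C, twice. Read-out is standard radioligand binding, expressed as % of recovery-sample specific binding. Test ligands run in triplicate; reference averaged over three assays.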

[3] = biological target: Mu-type opioid receptor (Cavia porcellus) (UniProt P97266); test: Irreversible binding affinity at mu-receptor was evaluated as % of control specific binding remaining protected at concentration of 50 (nM) using [3H]DAMGO radioligand; how it was run: as §2
[4] = biological target: Mu-type opioid receptor (Cavia porcellus) (UniProt P97266); test: Irreversible binding affinity at mu-receptor was evaluated as % of control specific binding remaining unwashed at concentration of 30 (nM) using [3H]DAMGO radioligand
How it was run: (§3)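 Guinea pig brain homogenate (less cerebellum) in 0.05 M Trizma pH 7.4, diluted 1:60. It was incubated with ligand 60 min at 25 °C, then diluted in ice-cold buffer and centrifuged 10000g. Washed samples were resuspended in buffer, incubated 15 min at 37 °C and recentrifuged. Binding used 1.0 nM [3H]DAMGO for 60 min at 25 °C, with filtration and counting. Nonspecific binding was set with 10 µM naloxone. Triplicates; % specific binding was taken relative to recovery controls.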

[5] = biological target: Mu-type opioid receptor (Cavia porcellus) (UniProt P97266); test: Irreversible binding affinity at mu-receptor was evaluated as % of control specific binding remaining unwashed at concentration of 50 (nM) using [3H]DAMGO radioligand; how it was run: as §3
[6] = biological target: Kappa-type opioid receptor (Cavia porcellus) (UniProt P41144); test: Irreversible binding affinity at Opioid receptor kappa 1 was evaluated as % of control specific binding remaining unwashed at concentration of 20 (nM) using [3H]U-69593 radioligand; how it was run: as §2
Kappa-type opioid receptor (Cavia porcellus), sequence (P41144 whole entry): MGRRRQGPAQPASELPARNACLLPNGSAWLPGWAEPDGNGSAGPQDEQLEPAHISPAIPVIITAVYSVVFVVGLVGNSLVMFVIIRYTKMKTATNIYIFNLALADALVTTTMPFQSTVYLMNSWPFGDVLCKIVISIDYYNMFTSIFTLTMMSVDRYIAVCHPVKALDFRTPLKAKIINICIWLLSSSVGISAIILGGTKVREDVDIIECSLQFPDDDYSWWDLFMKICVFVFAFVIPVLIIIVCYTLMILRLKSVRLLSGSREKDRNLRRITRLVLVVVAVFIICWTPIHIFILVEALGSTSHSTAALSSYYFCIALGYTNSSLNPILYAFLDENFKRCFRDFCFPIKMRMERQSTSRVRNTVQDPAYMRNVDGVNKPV

[7] = biological target: Kappa-type opioid receptor (Cavia porcellus) (UniProt P41144); test: Irreversible binding affinity at Opioid receptor kappa 1 was evaluated as % of control specific binding remaining unwashed at concentration of 40 (nM) using [3H]U-69593 radioligand; how it was run: as §2
[8] = biological target: Kappa-type opioid receptor (Cavia porcellus) (UniProt P41144); test: Irreversible binding affinity at Opioid receptor kappa 1 was evaluated as % of control specific binding remaining washed at concentration of 20 (nM) using [3H]U-69593 radioligand; how it was run: as §2
[9] = biological target: Mu-type opioid receptor (Cavia porcellus) (UniProt P97266); test: Irreversible binding affinity at mu-receptor was evaluated as % of control specific binding remaining washed at concentration of 30 (nM) using [3H]DAMGO radioligand; how it was run: as §3
[10] = biological target: Kappa-type opioid receptor (Cavia porcellus) (UniProt P41144); test: Irreversible binding affinity at Opioid receptor kappa 1 was evaluated as % of control specific binding remaining protected at concentration of 20 (nM) using [3H]U-69593 radioligand; how it was run: as §2
[11] = biological target: Kappa-type opioid receptor (Cavia porcellus) (UniProt P41144); test: Irreversible binding affinity at Opioid receptor kappa 1 was evaluated as % of control specific binding remaining protected at concentration of 40 (nM) using [3H]U-69593 radioligand; how it was run: as §2
[12] = biological target: Opioid receptors; mu/kappa/delta; test: Inhibitory concentration was determined against Opioid receptors using [3H]- bremazocine radioligand; format: protein assay, Cavia porcellus; how it was run: as §1
[13] = biological target: Kappa-type opioid receptor (Cavia porcellus) (UniProt P41144); test: Irreversible binding affinity at Opioid receptor kappa 1 was evaluated as % of control specific binding remaining washed at concentration of 40 (nM) using [3H]U-69593 radioligand; how it was run: as §2
[14] = biological target: Mu-type opioid receptor (Cavia porcellus) (UniProt P97266); test: Irreversible binding affinity at mu-receptor was evaluated as % of control specific binding remaining washed at concentration of 50 (nM) using [3H]DAMGO radioligand; how it was run: as §3
Mu-type opioid receptor = Mu-type opioid receptor (Cavia porcellus, UniProt P97266); test: Inhibitory concentration was determined against Opioid receptor mu 1 using [3H]- DAMGO radioligand; how it was run: as §1
Mu-type opioid receptor, sequence (P97266 whole entry): as the sequence (P97266 whole entry) above

[15] = biological target: Kappa-type opioid receptor (Cavia porcellus) (UniProt P41144); test: Irreversible binding affinity at Opioid receptor kappa 1 was evaluated as % of control specific binding remaining unwashed at concentration of 30 (nM) using [3H]U-69593 radioligand; how it was run: as §2
[16] = biological target: Kappa-type opioid receptor (Cavia porcellus) (UniProt P41144); test: Irreversible binding affinity at Opioid receptor kappa 1 was evaluated as % of control specific binding remaining washed at concentration of 30 (nM) using [3H]U-69593 radioligand; how it was run: as §2
[17] = biological target: Kappa-type opioid receptor (Cavia porcellus) (UniProt P41144); test: Irreversible binding affinity at Opioid receptor kappa 1 was evaluated as % of control specific binding remaining protected at concentration of 30 (nM) using [3H]U-69593 radioligand; how it was run: as §2
[18] = biological target: Mu-type opioid receptor (Cavia porcellus) (UniProt P97266); test: Irreversible binding affinity at mu-receptor was evaluated as % of control specific binding remaining unwashed at concentration of 10 (nM) using [3H]-DAMGO radioligand Values from 3 separate assays (+/-10%); how it was run: as §2
[19] = biological target: Mu-type opioid receptor (Cavia porcellus) (UniProt P97266); test: Irreversible binding affinity at mu-receptor was evaluated as % of control specific binding remaining washed at concentration of 10 (nM) using [3H]DAMGO radioligand Values from 3 separate assays (+/-10%)
[20] = biological target: Mu-type opioid receptor (Cavia porcellus) (UniProt P97266); test: Irreversible binding affinity at mu-receptor was evaluated as % of control specific binding remaining protected at concentration of 10 (nM) using [3H]DAMGO radioligand Values from 3 separate assays (+/-10%); how it was run: as §2
[21] = Inhibitory concentration was determined against delta-opioid receptor using [3H]- DPDPE radioligand

Kappa-type opioid receptor, sequence (P41144 whole entry): as the sequence (P41144 whole entry) above

## Oc1ccc2c3c1O[C@H]1[C@H](OCc4ccc(CN=C=S)cc4)CC[C@@]4(O)C(C2)N(CC2CC2)CCC314 (stereo not given in full)
[1]
  IC50: 7.4 nM
[2]
  Control: 67%
[3]
  Control: 60%
[4]
  Control: 59%
[5]
  Control: 22%
[6]
  Control: 61%
[7]
  Control: 32%
[8]
  Control: 68%
[9]
  Control: 56%
[10]
  Control: 95%
[11]
  Control: 64%
[12]
  IC50: 21 nM
[13]
  Control: 58%
[14]
  Control: 58%
Mu-type opioid receptor
  IC50: 11 nM

## Oc1ccc2c3c1O[C@H]1[C@@H](O)CC[C@@]4(O)[C@@H](C2)N(CC2CC2)CC[C@]314
[1]
  IC50: 2.6 nM
Mu-type opioid receptor
  IC50: 1.1 nM

## Oc1ccc2c3c1O[C@H]1[C@H](OCc4cccc(CN=C=S)c4)CC[C@@]4(O)C(C2)N(CC2CC2)CCC314 (stereo not given in full)
[1]
  IC50: 6 nM
[6]
  Control: 56%
[15]
  Control: 22%
[8]
  Control: 68%
[16]
  Control: 58%
[10]
  Control: 94%
[17]
  Control: 73%
[12]
  IC50: 24 nM
Mu-type opioid receptor
  IC50: 19 nM

## Oc1ccc2c3c1OC1[C@H](OCc4ccccc4)CCC4(O)C(C2)N(CC2CC2)CCC314 (stereo not given in full)
[18]
  Control: 14%
[19]
  Control: 100%
[20]
  Control: 104%
[21]
  IC50: 2.9 nM
